Drawing on ChEMBL document CHEMBL1142928, “Substitution at the 8-position of 3''-deoxy-cyclic ADP-carbocyclic-ribose, a highly potent Ca2+-mobilizing agent, provides partial agonists” (Bioorg Med Chem, 2007), this text covers IC50, Activity and EC50 for nine compounds.

The source made the active and inactive calls. The rule behind the calls is not given here.

Type in all cases: functional
The subject of assay [1] is Echinoidea. Nature of the assay: Inhibition of cADPcR-induced calcium release in Sea urchin egg homogenate. The method in brief: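 Hemicentrotus pulcherrimus egg homogenate was read by fura-2 fluorescence ratio (F340/F380). Homogenate was exposed to graded analogue concentrations, then challenged with the maximal concentration of cADPcR. IC50 values were derived from dose-dependent desensitization (cross-desensitization) of the cADPcR-induced Ca2+ release.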

Assay [2] concerns Echinoidea. As to the kind of experiment: Calcium-mobilizing activity in Sea urchin egg homogenate relative to cADPcR. The method in brief: (§1)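 Homogenate of Hemicentrotus pulcherrimus sea urchin eggs. Ca2+ release was monitored fluorometrically with fura-2 as the F340/F380 ratio over a range of analogue concentrations. Each response was expressed as the percent change in ratio relative to the response to the maximal cADPcR concentration. EC50 values were taken from dose–response curves.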

The subject of assay [3] is Echinoidea. As to the kind of experiment: Calcium-mobilizing activity in Sea urchin egg homogenate. In a few lines:
as §1

The term IC50 denotes the point on the concentration scale where inhibition reaches its midpoint. With `[N-]=[N+]=Nc1nc2c(N)[n+]3cnc2n1[C@@H]1O[C@H](COP(=O)(O)OP(=O)([O-])OC[C@H]2C[C@@H]3[C@H](O)[C@@H]2O)[C@@H](O)[C@H]1O`, the IC50 in the assay with Echinoidea [1] worked out at 4200 nM.
As a reminder, the EC50 is the concentration needed to bring the measured effect to its halfway point. In the case of `[N-]=[N+]=Nc1nc2c(N)[n+]3cnc2n1[C@@H]1O[C@H](COP(=O)(O)OP(=O)([O-])OC[C@@H]2C[C@@H](O)[C@H]3C2)[C@@H](O)[C@H]1O`, the Activity in the assay on Echinoidea [2] is 16%. Besides, the half-maximal effective concentration (EC50) in the assay with Echinoidea [3] came out at 490 nM. The 50% inhibitory concentration (IC50) in the assay with Echinoidea [1] is 1100 nM.
Regarding `Nc1c2ncn3c2nc[n+]1[C@@H]1C[C@H](COP(=O)([O-])OP(=O)(O)OC[C@H]2O[C@@H]3[C@H](O)[C@@H]2O)C[C@H]1O`, the Activity in the assay with Echinoidea [2] worked out at 100%. Besides, in the assay on Echinoidea [3], the EC50 worked out at 17 nM.
Consider `Nc1c2ncn3c2nc[n+]1[C@@H]1C[C@H](COP(=O)([O-])OP(=O)(O)OC[C@H]2O[C@@H]3[C@H](O)[C@@H]2O)[C@@H](O)[C@H]1O`, for which, in the assay on Echinoidea [3], the EC50 came to 79 nM.
Regarding `Nc1c2nc(Cl)n3c2nc[n+]1[C@@H]1C[C@H](COP(=O)([O-])OP(=O)(O)OC[C@H]2O[C@@H]3[C@H](O)[C@@H]2O)C[C@H]1O`, in the assay with Echinoidea [2], the Activity was 21%. The half-maximal effective concentration (EC50) in the assay with Echinoidea [3] worked out at 190 nM. Also, in the assay on Echinoidea [1], the IC50 amounted to 410 nM.
With `Nc1nc2c(N)[n+]3cnc2n1[C@@H]1O[C@H](COP(=O)(O)OP(=O)([O-])OC[C@@H]2C[C@@H](O)[C@H]3C2)[C@@H](O)[C@H]1O`, the Activity with Echinoidea [2] was determined as 14%. Also, the EC50 in the assay with Echinoidea [3] is 17 nM. For the same compound, the IC50 with Echinoidea [1] is 44 nM.
On to `Nc1nc2c(N)[n+]3cnc2n1[C@@H]1O[C@H](COP(=O)([O-])OP(=O)(O)OC[C@H]2C[C@@H]3[C@H](O)[C@@H]2O)[C@@H](O)[C@H]1O`, for which the Activity with Echinoidea [2] is 33%. Also, the EC50 in the assay on Echinoidea [3] was 89 nM. Besides, the 50% inhibitory concentration (IC50) in the assay with Echinoidea [1] is 96 nM.
Regarding `Nc1c2nc(Cl)n3c2nc[n+]1[C@@H]1C[C@H](COP(=O)(O)OP(=O)([O-])OC[C@H]2O[C@@H]3[C@H](O)[C@@H]2O)[C@@H](O)[C@H]1O`, the IC50 in the assay on Echinoidea [1] worked out at 3000 nM.
On to `CCCNc1nc2c(N)[n+]3cnc2n1[C@@H]1O[C@H](COP(=O)(O)OP(=O)([O-])OC[C@@H]2C[C@@H](O)[C@H]3C2)[C@@H](O)[C@H]1O`, for which the result in the assay on Echinoidea [3] was inactive.
